# Source: PubChem BioAssay
# ROMK primary = ROMK potassium channel modulators, primary screen, cell-based, thallium flux, MLSMR library; ATP-sensitive inward rectifier potassium channel 1 (Homo sapiens), P48048; actives 2% (n = 130,000); AID 1918, 2009; Tet-inducible ROMK, thallium flux fluorescence; actives lie on both sides; B-score at 10 µM;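 active means signal ratio slope over the read window, or its plate-corrected B-score, at least 3 SD from the plate mean, either direction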;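 further: B-score of the F/F0 ratio slope over 7 to 12 s after thallium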
# m-calpain inh = inhibitors of pig calpain II, primary screen, biochemical, fluorogenic peptide substrate, 1536-well | purified calpain II, 30 min | inhibition, % at 16 µM | actives 0.37% (n = 220,000);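 active means inhibition above about 50%, limit read from the data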
# PKD1 kinase inh = inhibitors of human PKD1 kinase, biochemical, fluorescence polarization | Serine/threonine-protein kinase D1 (Homo sapiens), Q15139 | PKD1 kinase fluorescence polarization assay | inhibition, % (no concentration beside the values) | actives 0.056% (n = 200,000) | AID 797, 2007; in the data active means inhibition above about 50%
# Cl transport mod = KCC2 cotransporter modulators, thallium flux, primary screen, cell-based, HEK293 KCC2, FluoZin-2 fluorescence, MLSMR; KCC2 cells, thallium flux FluoZin-2 fluorescence; B-score of Tl+ flux slope (higher = more flux/activation; lower = inhibition) at 10 µM; Solute carrier family 12 member 5 (Homo sapiens), Q9H2X9; actives 2.2% (n = 190,000);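 active means thallium flux slope and its plate-corrected score both differing from the plate sample mean at a set confidence after two filtering rounds, in either direction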;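 further: slope of fluorescence scaled to starting intensity during 10 to 20 s after thallium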
# Arbovirus inh = antivirals against arbovirus infection, primary screen, cell-based, full library, 10K replicate subset; arbovirus infection cell-based antiviral screen; inhibition, % at 10 µM; actives 0.37% (n = 200,000); AID 1251, 2008; in the data active means inhibition above about 30%
# MDM2 E3 inh = MDM2-luciferase reporter signal enhancers, primary screen, MDM2 E3 ligase inhibitor project, cell-based, luminescence, 1536-well; cell-based MDM2 ubiquitination luciferase reporter, 2 h; 0 = plate control, 100 = twice control, blank-subtracted; AID 1230, 2008; signal enhancement, % at 5 µM; actives 0.11% (n = 210,000); E3 ubiquitin-protein ligase Mdm2 (Homo sapiens), Q00987;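 active means signal enhancement of 30% or more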;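 further: luminescence tracks abundance of the self-degrading MDM2-luciferase fusion protein; higher signal means inhibition of MDM2 E3 ligase activity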
# Target sequence (Q00987 whole entry, looked up, the tested form may be a part): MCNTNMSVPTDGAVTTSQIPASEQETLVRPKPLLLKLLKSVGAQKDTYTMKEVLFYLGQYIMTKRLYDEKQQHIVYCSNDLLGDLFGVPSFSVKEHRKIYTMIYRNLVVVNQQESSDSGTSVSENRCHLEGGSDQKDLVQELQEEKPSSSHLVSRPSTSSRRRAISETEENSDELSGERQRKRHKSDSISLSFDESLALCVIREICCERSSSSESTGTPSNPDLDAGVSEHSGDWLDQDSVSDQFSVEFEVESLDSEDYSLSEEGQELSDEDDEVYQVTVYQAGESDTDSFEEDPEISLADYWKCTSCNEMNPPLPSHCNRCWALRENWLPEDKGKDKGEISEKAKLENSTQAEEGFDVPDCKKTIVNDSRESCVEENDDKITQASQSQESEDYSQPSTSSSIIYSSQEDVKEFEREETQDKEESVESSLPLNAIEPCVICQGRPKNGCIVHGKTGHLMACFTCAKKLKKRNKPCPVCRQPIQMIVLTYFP
#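 Material: Stable MDM2–luciferase fusion reporter cells | Amount: 2000 cells seeded into each well | Dosing: One concentration, 5 µM, with 0.2% DMSO | Incubation: 4 h cell settling then 2 h compound exposure, 37 °C | Measured by: Luciferase luminescence | Read-out basis: % enhancement relative to plate controls after blank subtraction | Benchmarks: Control and blank well means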
# KCC2 secondary = KCC2 modulators in sodium-free buffer, confirmation, cell-based, HEK293 KCC2, thallium flux, secondary assay | shares compounds with Cl transport mod | normalised thallium flux (F/F0 slope) at 10 µM | actives 15% (n = 3,700) | AID 1713, 2009 | FluoZin2 fluorescence; hits give high values;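 active means thallium flux slope above the same plate's solvent-only control mean plus 3 SD; inconclusive means the two replicate wells disagree; inactive means no significant difference from solvent-only control wells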
# KCC2 bumet counter = thallium flux persisting under bumetanide in KCC2 cells, confirmation, counter-screen for KCC2 modulator project, cell-based, HEK293 KCC2, FluoZin2, secondary assay 3; shares compounds with Cl transport mod; HEK293-KCC2 + bumetanide/ouabain; hits give high values; normalized thallium flux at 10 µM; actives 49% (n = 3,700); AID 1714, 2009;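 active means thallium entry rate above the same plate's blocked-transporter control wells by more than 3 SD; inconclusive means the two repeat wells disagree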;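 further: raw slope of fluorescence over initial fluorescence between 10 and 20 s after thallium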
# KCC2 secondary2 = KCC2 modulators without ouabain present, confirmation, cell-based, HEK293 KCC2, thallium flux, FluoZin2, secondary assay 2. shares compounds with Cl transport mod. thallium flux FluoZin2 fluorescence; actives lie on both sides; F/F0 rise rate, 10–20 s post-thallium. normalized thallium flux at 10 µM. actives 23% (n = 3,700);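 active means thallium flux slope more than 3 SD above or below the plate's solvent-only control mean, mostly below; inconclusive means the two repeat wells disagreed; inactive means no significant shift from solvent-only controls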;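 further: raw slope with 0.1% DMSO as baseline and bumetanide as block control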
# HEK293 Tl flux = thallium flux modulation in parental HEK cells, confirmation, counter-screen for KCC2 modulator project, cell-based, counterscreen 1; thallium flux rate (normalised fluorescence) at 10 µM; shares compounds with Cl transport mod; AID 1716, 2009; actives 46% (n = 3,700); HEK293 parental cells, thallium flux FluoZin2, ouabain; baseline-ratio fluorescence slope, 10–20 s after thallium;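 active means thallium flux rate significantly above the same plate's solvent-only control wells, beyond their mean plus 3 SD; inconclusive means the two replicate wells gave conflicting results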
# KCC2 ouabain = KCC2 inhibitors and activators, ouabain retest, confirmation, HEK-KCC2 cells. raw Tl+ flux slope (below DMSO = inhibition, above = activation) at 10 µM. actives 48% (n = 3,700). shares compounds with Cl transport mod. AID 1717, 2009. HEK293-KCC2, thallium flux FluoZin2 fluorescence; bidirectional: low = inhibitor, high = activator;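 active means thallium flux slope beyond 3 SD from same-plate DMSO control mean in most replicates, usually higher, sometimes lower; inconclusive means repeat tests gave conflicting results; inactive means no significant difference from controls in most replicates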;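 further: slope of initial-normalized fluorescence between seconds 10 and 20 after thallium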
# HEK counter2 = native HEK Tl+ uptake effects, second counter-screen – HEK cells, counterscreen 2, counter-screen for KCC2 modulator project, confirmation; shares compounds with Cl transport mod; HEK293 parental, thallium flux FluoZin-2 fluorescence slope; thallium flux slope at 10 µM; actives 33% (n = 3,700); AID 1718, 2009;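 active means thallium flux slope above the same plate's solvent-control mean plus 3 SD in both duplicate wells; inconclusive means duplicate wells that disagreed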;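 further: run without ouabain in cells lacking the KCC2 cotransporter; slope of fluorescence scaled to its starting value between 10 and 20 s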
# Starred values were filed as active, the others as inactive; u = inconclusive; x = not tested or not shown. This is a sample that favours compounds with a hit; in the whole collection about 3.7% have one here.
SMILES,ROMK primary,m-calpain inh,PKD1 kinase inh,Cl transport mod,Arbovirus inh,MDM2 E3 inh,KCC2 secondary,KCC2 bumet counter,KCC2 secondary2,HEK293 Tl flux,KCC2 ouabain,HEK counter2
N#Cc1nc(COc2ccccc2F)oc1NCCc1ccccc1,0.069,10,-6,x,6,14,0.0053,u,0.025*,0.0064*,0.014*,0.01
COc1ccc2nc(NC(=O)CSc3nnc(-c4ccoc4C)n3C)sc2c1,x,21,1,-3.8*,3,-15,0.0074,u,0.032,0.0043,0.015*,0.011
Cc1noc(C)c1S(=O)(=O)N(CC(=O)Nc1ccc2c(c1)OCO2)c1ccc(C(C)C)cc1,x,-13,5,-0.3,5,-19,x,x,x,x,x,x
Cn1nc(C(=O)Nc2ccc(S(=O)(=O)N3CCCC3)cc2)ccc1=O,0.96,-10,-3,x,1,-29,x,x,x,x,x,x
Cc1nn(-c2nc3ccccc3[nH]2)c(N)c1-c1ccccc1,-0.049,-14,-12,2.6*,-8,-5,0.0064,0.012*,0.032,0.011*,u,0.014*
COc1ccc(C(=O)Nc2nncs2)cc1S(=O)(=O)N1CC(c2ccccc2)CC1=O (stereo unspecified),x,-20,-1,x,16,-12,0.0063,0.0051,0.029,0.0075,u,0.011
C[N+]1(CN2C(=O)C3C4C=CC(C4)C3C2=O)CCCCC1 (stereo unspecified),x,-10,x,0.15,x,-11,x,x,x,x,x,x
N#Cc1c(Cl)nc(SCc2ccccc2)nc1-c1ccccc1,x,-18,-17,-4.9*,28,8,0.0055,0.0039,0.024*,0.0055*,0.014*,0.0083*
O=C1Cc2ccccc2C(=O)N1CCc1ccccc1,x,24,-6,x,-1,-16,0.0067,0.0047,0.028,0.0074,0.018,0.011
CCOc1ccc(OCCN2CCCCC2)cc1,0.39,-4,4,0.46,0,0,x,x,x,x,x,x
COCCCn1[nH]c2c3c(ccc2c1=O)C(=O)c1ccccc1C3=O,x,4,12,x,-34,-4,0.005,u,0.03,0.008,0.019,0.012
CCCC/C(O)=C1\C(=O)CCCC1=NCCc1c(C)[nH]c2ccc(OC)cc12,-0.53,17,x,-0.91,x,-4,x,x,x,x,x,x
Cc1nc(=S)c2c([nH]1)-c1ccccc1CC21CCCCC1,x,-5,x,77*,x,-7,0.02*,0.1*,0.03,0.04*,0.068*,0.011*
COc1cc(C(N)=O)cc(Br)c1OCc1ccccc1,-0.3,0,-3,0.98,3,-3,x,x,x,x,x,x
O=C(NC1CCCC1)c1n[nH]c2ccccc12,0.022,9,-5,-0.78,0,-8,x,x,x,x,x,x
CCOC(=O)C1(Cc2cccc(OC)c2)CCN(Cc2cccnc2)CC1,x,-28,0,0.0097,1,23,x,x,x,x,x,x
S=C1NC2(CCCCCC2)N=C1c1ccccc1,-0.15,1,-9,4.6*,2,0,0.01,0.016*,0.038,u,u,0.013
O=C(CN1CCC(NC(=O)c2cccc(F)c2)CC1)NCc1ccccc1F,-0.63,16,-10,x,3,-17,0.0089,0.0068,0.031,0.0073,0.033,0.01
COC(=O)c1ccc(-n2nnnc2SCC(=O)Nc2ccccc2C(=O)OC)cc1,-0.46,-9,3,x,2,-13,x,x,x,x,x,x
O=[N+]([O-])c1ccc(C[n+]2cccc3c4ccccc4ccc32)cc1,0.78,-213,4,-0.0043,0,-10,x,x,x,x,x,x
COC(=O)C1=C(Nc2ccccc2NS(=O)(=O)c2ccc(C(F)(F)F)cc2Cl)CSC1,-0.76,1,x,5.5*,x,-15,0.0074,0.011*,0.029,0.012*,u,0.012*
Nn1c(SCC(=O)N2CCOCC2)nnc1C1CC1,1.2,-28,5,-0.64,3,12,x,x,x,x,x,x
O=C(CN1CCN(c2ccc(F)cc2)CC1)Nc1ccccc1[N+](=O)[O-],-0.29,13,0,-1.5,3,-9,x,x,x,x,x,x
CCOC(=O)N1CCN(C(=O)c2ccc3c(=O)n(-c4ccc(OC)cc4)c(=S)[nH]c3c2)CC1,x,3,-1,-3.6*,5,-17,0.015,0.0038,0.032,u,0.017,0.011
COc1ccc(CCNc2oc(COc3ccccc3)nc2C#N)cc1,-0.024,33,-2,x,-8,-19,0.0079,0.0047,0.036,u,u,0.011
CCc1c(C)sc(NC(=O)c2cc(C3CC3)on2)c1C#N,x,22,-16,3.7*,-4,-9,0.008,0.012*,0.029,0.011*,0.022,0.012*
COC(=O)CCN(C(=O)c1ccc(OC(C)=O)cc1)c1ccccn1,x,19,-7,-3.8*,2,-23,0.016,0.005,0.027,0.0076,0.016,0.011
CNC(=S)N/N=C(\C)c1ccc(N2CCOCC2)cc1,x,-4,9,0.034,5,-17,x,x,x,x,x,x
COc1cccc(CN2CCC(CO)(CC3CCCCO3)CC2)c1 (stereo unspecified),-0.0024,1,-4,0.98,-3,-4,x,x,x,x,x,x
